From PubChem
An excerpt weighted towards active compounds, which were near 2.7% of everything screened.
NR2E3 ag-1 – NR2E3 (human) agonism; Q9Y5X4; 320,000 compounds, 0.12% hits; GST-NR2E3/biotin-RetCOR TR-FRET, 1536-well; inhibition of corepressor binding, % at 4.78 µM;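 active = percent inhibition above the cutoff of mean plus 3 SD of all tested compounds, set per screening campaign, cut at about 20% in these data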;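 note: 0% = DMSO wells and 100% = biotin wells as full block of FRET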
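Material – GST-tagged NR2E3 plus biotinylated RetCOR corepressor · Quantity – NR2E3 fusion 1.35 nM · Times – 5 h incubation at 4 °C · Medium – pH 7.5 Tris-based buffer · Technique – TR-FRET, Eu(K)-anti-GST donor, streptavidin-D2 acceptor, ex 340, em 617/671 nm · Benchmarks – high control biotin, low control 0.6% DMSO · Format – 1536-well plates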
NR1D1 modulator – modulators of human Rev-erb alpha DNA binding. 370,000 compounds, 0.79% hits. P20393. AID 1259318. Rev-erbα–FITC-DNA binding, fluorescence polarization, 90 min. activity, % at 10 µM;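 active = activity above about 14%, limit read from the data; passing the limit was not always enough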;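 note: 0% = DMSO wells with 35 nM protein and 100% = DMSO wells with 750 nM protein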
Target sequence (P20393 whole entry, looked up): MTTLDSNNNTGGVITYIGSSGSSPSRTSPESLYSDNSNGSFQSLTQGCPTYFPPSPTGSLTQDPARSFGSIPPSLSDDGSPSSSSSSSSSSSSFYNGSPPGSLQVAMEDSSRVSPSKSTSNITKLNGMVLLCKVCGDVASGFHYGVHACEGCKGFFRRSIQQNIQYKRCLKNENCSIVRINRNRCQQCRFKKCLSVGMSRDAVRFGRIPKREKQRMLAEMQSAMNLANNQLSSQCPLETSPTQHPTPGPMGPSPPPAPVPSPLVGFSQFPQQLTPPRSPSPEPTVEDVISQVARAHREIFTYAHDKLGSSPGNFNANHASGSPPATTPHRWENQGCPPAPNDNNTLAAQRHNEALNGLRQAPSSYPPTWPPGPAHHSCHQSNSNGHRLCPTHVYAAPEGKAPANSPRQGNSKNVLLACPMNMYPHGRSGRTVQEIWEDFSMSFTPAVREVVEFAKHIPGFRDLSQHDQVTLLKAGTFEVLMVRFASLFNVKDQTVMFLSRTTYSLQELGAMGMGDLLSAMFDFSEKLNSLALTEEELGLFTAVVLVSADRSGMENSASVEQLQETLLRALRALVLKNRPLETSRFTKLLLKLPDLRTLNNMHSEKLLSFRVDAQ
NR2E3 ag-2 – activates human NR2E3 receptor. Q9Y5X4. CHO-S Gal4-NCOR/VP16-NR2E3 two-hybrid, luciferase. inhibition of corepressor binding, % at 3.98 µM. 360,000 compounds, 0.35% hits. AID 602229;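 active = inhibition above the mean of all tested compounds plus 3 SD, cut at about 70% in these data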;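 note: 0% = DMSO with NR2E3 transfected cells and 100% = cells lacking NR2E3 construct; higher means lower luciferase signal from less NR2E3 corepressor binding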
PG9 binder – small molecules binding HIV-1 gp120 antibody PG9. TR-FRET gp120-PG9 antibody binding. inhibition, % at 6.7 µM. 360,000 compounds, 0.43% hits. AID 624416; in the data active = inhibition above about 8.5%
MC4R antag cAMP – antagonists of human melanocortin 4 receptor (MC4R) | P32245 | MC4R-expressing cells, MTII-stimulated cAMP, LANCE TR-FRET | inhibition, % at 6.5 µM | 360,000 compounds, 0.48% hits;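 active = inhibition above its plate's cutoff, the mean of tested wells on that plate plus 3 SD, cut at about 29% in these data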;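 note: 0% = Melanotan II alone and 100% = Melanotan II plus saturating MCL0020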
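system = U2OS cells with stable human MC4R expression | also added = Melanotan II challenge after compound preincubation | dosing = one concentration, 6.5 µM nominal | incubation = compound 30 min, challenge 1 h, detection 1 h | measured by = TR-FRET with Eu-cAMP and labeled anti-cAMP, 671 nm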
MC4R ag barr – activates human MC4R beta-arrestin recruitment; AID 540308; P32245; 360,000 compounds, 0.98% hits; U2OS MC4R beta-arrestin complementation, luminescence; percent of melanotan II response, DMSO zero; activation, % at 8.9 µM;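 active = activation above a per-plate cutoff, the mean activation of sample wells on that plate plus 3 SD, cut at about 8% in these data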
MC4R barr ag – human MC4R beta-arrestin agonism confirmation. shares compounds with MC4R ag barr. U2OS MC4R beta-arrestin recruitment, luminescence; scaled DMSO 0%, Melanotan II 100%. activation, % at 8.9 µM. 2,400 compounds, 31% hits. AID 602192;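 active = mean activation across replicates above the hit cutoff set in the earlier primary screen, cut at about 8% in these data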
MOR-DOR barr ag – OPRM1-OPRD1 heterodimer agonism counter-screen; activation, % at 9.2 µM; shares compounds with MC4R ag barr; U2OS PathHunter beta-arrestin, beta-gal luminescence; percent of deltorphin B response, DMSO zero; 2,400 compounds, 5.8% hits;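 active = mean activation across replicates exceeds the hit threshold derived in the earlier primary screen, cut at about 18% in these data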;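 note: 100% = deltorphin B at 0.9 µM final and 0% = DMSO alone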
* marks the source's active call; other numbers are inactive results; nt = no result given.

SMILES	NR2E3 ag-1	NR1D1 modulator	NR2E3 ag-2	PG9 binder	MC4R antag cAMP	MC4R ag barr	MC4R barr ag	MOR-DOR barr ag
O=[N+]([O-])c1ccc(S(=O)(=O)Nc2ccc(-c3ccccc3)cc2)cc1	nt	6	12	-1	6	15*	1	7
N#CC(=Cc1ccccn1)c1nc(-c2ccc(Cl)cc2)cs1	nt	2	-46	1	1	17*	3	3
CCc1nnc(NS(=O)(=O)c2ccc(NC(=S)NC(=O)/C=C/c3ccccc3)cc2)s1	3	-4	-21	0	10	-1	nt	nt
Cc1ccc(Nc2nc(N)nc(CSc3nccn3C)n2)cc1	-1	-1	-111	1	1	-1	nt	nt
CCCC(c1nnnn1CCOC)N1CCN(c2nc3ccccc3s2)CC1 (centres undefined)	2	5	-10	-3	13	-1	nt	nt
CCCCOc1ccc(C(C)NC(=O)CCS(=O)(=O)Cc2ccccc2Cl)cc1 (centres undefined)	-2	2	8	-3	6	11*	3	4
CCOC(=O)c1cc(NC(=O)c2ccc(C)cc2)c(=O)oc1-c1ccccc1	-3	-1	-2	0	14	11*	1	2
Nc1nonc1-c1nc2ccccc2n1Cc1ccc(F)cc1Cl	1	-8	-7	1	-2	4	nt	nt
COc1ccc(N2CCN(C(=O)CN(c3ccc(OC)cc3)S(=O)(=O)c3ccccc3)CC2)cc1	1	1	-5	-1	12	-1	nt	nt
c1ccc(-c2onc(-c3ccco3)c2-c2ccc3c(c2)OCO3)cc1	1	3	-22	0	12	10.0*	5	6
CC(NCC(O)COc1ccc(Br)cc1)c1ccccc1 (centres undefined)	1	-5	-17	-3	6	1	nt	nt
CC(=O)/C(C(=N)N1CCN(C(c2ccccc2)c2ccccc2)CC1)=C(\C)O	1	-4	18	2	10	2	nt	nt
CSc1nc(-c2ccccc2)c(C#N)c(=O)n1C	2	-1	-10	2	10	-3	nt	nt
CSc1ccccc1OCc1cc(C(=O)NC2CCc3ccccc32)no1 (centres undefined)	-1	6	-4	-1	-7	64*	9.5*	8
Cc1cccc(OCC(=O)Nc2cccc(-c3nnc(-c4ccccc4)o3)c2)c1C	1	-3	-53	0	7	30*	15*	12
Cc1ccnc(SCC(=O)Nc2oc(-c3ccccc3)c(-c3ccccc3)c2C#N)n1	1	0	-2	0	1	17*	-1	4
Cc1cc2oc3ccc(NCCCn4ccnc4)cc3c(=O)c2cc1C	0	-28	-86	-2	-6	11*	1	12
O=C(NC1CCCCC1)N1CCN(C(c2ccccc2)c2ccccc2)CC1	0	-1	-16	0	-2	2	nt	nt
Oc1c(N=NC(=S)Nc2ccccc2F)c2ccccc2n1Cc1ccc(F)cc1	-1	2	7	-5	-2	-3	nt	nt
O=C(CSc1cc(Cl)ccc1Cl)NC1CCCc2ccccc21 (centres undefined)	-6	2	12	-1	4	13*	3	5
O=c1[nH]c2cc(C(F)(F)F)ccc2n1-c1cc(C(F)(F)F)ccc1O	2	-2	11	1	-7	10*	1	10
COc1cccc(N2CCN(c3ncnc4c3[nH]c3ccccc34)CC2C)c1 (centres undefined)	-3	-3	nt	1	nt	nt	nt	nt
CC1CCCC(C)N1CCNC(=O)C1CCN(S(=O)(=O)N2CCCCC2)CC1 (centres undefined)	1	-3	7	-1	21	1	nt	nt
Cc1cccc(NC(=O)Nc2ccc(C)cc2Br)c1	0	-2	-71	-2	6	12*	3	9
CCCSc1nc2c(c(=O)[nH]c(=O)n2C)n1Cc1ccc(C)cc1	0	6	15	0	-9	-1	nt	nt
SMILES	NR2E3 ag-1	NR1D1 modulator	NR2E3 ag-2	PG9 binder	MC4R antag cAMP	MC4R ag barr	MC4R barr ag	MOR-DOR barr ag
COCCNC(=O)c1cn(Cc2c(F)cccc2Cl)nn1	0	0	1	0	-2	-1	nt	nt
COc1ccc(C2=NN(C(=O)c3cccs3)C(c3ccccc3O)C2)cc1 (centres undefined)	2	4	-15	-1	-6	13*	16*	5
O=C(OCc1cn([C@@H]2CN(Cc3cccs3)[C@@H](c3ccccc3)C[C@H]2O)nn1)c1ccccc1	nt	-2	-9	-1	-5	3	nt	nt
CCOC(=O)c1oc2ccccc2c1NC(=O)COc1ccc(F)cc1	0	7	-6	nt	-6	37*	25*	21*
Cc1cccc(OCC(=O)NNC(=O)Nc2cccc(Cl)c2)c1C	0	-1	-10	-1	-1	10*	4	5
COc1cc(C2C(C#N)=C(N)OC3=C2C(=O)CCC3)ccc1OC(=O)N1CCOCC1 (centres undefined)	5	-5	-1	-1	4	-1	nt	nt
CCC[C@@H](/C=C/C(=O)OC(C)(C)C)Sc1ccc(C(C)(C)C)cc1	nt	4	nt	nt	nt	nt	nt	nt
Cc1nn(-c2ccc(F)cc2)c(Cl)c1/C=N/NC(=O)c1cccc(S(=O)(=O)N2CCCC2)c1	-4	-13	-23	-1	14	-1	nt	nt
C=CCn1c(-c2ccccc2)cc(SC)c(C#N)c1=O	0	5	-14	-1	-4	12*	0	3
NC(=O)CC(NC(=O)c1ccccc1)c1ccc(NCCc2ccc(Cl)cc2)c([N+](=O)[O-])c1 (centres undefined)	1	0	-9	1	-2	13*	3	1
CCN(CC)CCNC(C(=O)Nc1cc(C(F)(F)F)ccc1Cl)c1ccccc1 (centres undefined)	1	4	-22	-3	5	-1	nt	nt
S=C(Nc1ccccc1)Nc1ccc(Br)cn1	0	-2	-18	0	0	11*	3	6
CCCc1cc(=O)oc2c(C)c(OCC(=O)Nc3ccc(CN4CCOCC4)cc3)ccc12	2	-9	8	-1	-2	16*	-1	2
CCn1cc(C(=O)OCC(=O)c2cc(C)n(-c3cccc(C(F)(F)F)c3)c2C)c(=O)c2ccc(C)nc21	-2	-5	17	-1	1	2	nt	nt
COc1cc(/C=C/C(=O)OCC(=O)Nc2cc(C(F)(F)F)ccc2N2CCOCC2)ccc1O	-2	7	-8	-1	3	24*	5	15
CCc1c(C)sc(NC(=O)Cn2nc(C(F)(F)F)c3c2CCCC3)c1C#N	-1	13	32	0	4	10*	5	5
CC(=O)Nc1ccc(S(=O)(=O)Nc2ccc([N+](=O)[O-])cc2)cc1	nt	2	nt	nt	nt	nt	nt	nt
